Experimental data as given in ChEMBL document CHEMBL3352730, “Synthesis and effects on cell viability of flavonols and 3-methyl ether derivatives on human leukemia cells” (Eur J Med Chem, 2014).

Test system: not listed separately
Experiment: Cytotoxicity against human HL60 cells after 72 hrs by MTT assay
Format: functional, cell-based
Conditions: HL-60, 72 h
How it was run: (§1)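 MTT colorimetric assay with 72 h continuous exposure. IC50 was fitted per experiment by non-linear regression. Values are means with SE from at least three independent experiments, each run in triplicate.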

SMILES	IC50 [µM]
COc1cc(O)c2c(=O)c(OC)c(-c3ccc(OC)c(OC)c3)oc2c1 [RETUSIN]	28
COc1ccc(-c2oc3cc(OC)ccc3c(=O)c2O)cc1	148
COc1ccc2c(=O)c(O)c(-c3cc(OC)c(OC)c(OC)c3)oc2c1	34
O=c1c(O)c(-c2ccc(Cl)cc2)oc2ccccc12	102
COc1ccc(-c2oc3ccccc3c(=O)c2OC)c(OC)c1C	96
COc1ccc2c(=O)c(OC)c(-c3ccc(OC)c(C)c3OC)oc2c1	27
COc1ccc(-c2oc3ccccc3c(=O)c2O)c(OC)c1	53
COc1ccc(-c2oc3ccccc3c(=O)c2OC)cc1	39
COc1c(-c2cccc3ccccc23)oc2ccccc2c1=O	16
O=c1c(O)c(-c2ccccc2Cl)oc2ccccc12	10.7
COc1ccc(-c2oc3cc(OC)ccc3c(=O)c2OC)cc1	122
COc1cc([C@@H]2c3cc4c(cc3[C@@H](O[C@@H]3O[C@@H]5CO[C@@H](C)O[C@H]5[C@H](O)[C@H]3O)[C@H]3COC(=O)[C@H]23)OCO4)cc(OC)c1O [ETOPOSIDE]	0.6
COc1ccccc1-c1oc2ccccc2c(=O)c1OC	98
O=c1c(O)c(-c2ccc(O)c(O)c2)oc2cc(O)cc(O)c12 [QUERCETIN]	47
COc1ccc2c(=O)c(OC)c(-c3cc(OC)c(OC)c(OC)c3)oc2c1	21
COc1ccc(-c2oc3ccccc3c(=O)c2OC)c(OC)c1	34
COc1ccccc1-c1oc2ccccc2c(=O)c1O	30
COc1cc(-c2oc3ccccc3c(=O)c2O)cc(OC)c1OC	138
COc1c(-c2ccc(Br)cc2)oc2ccccc2c1=O	21
COc1c(-c2ccc(Cl)cc2)oc2ccccc2c1=O	26
COc1ccc(-c2oc3ccccc3c(=O)c2O)c(OC)c1C	32

Test system: not listed separately
Experiment: Cytotoxicity against human HL60/MX1 cells after 72 hrs by MTT assay
Format: functional, cell-based
Conditions: HL60/MX1, 72 h
How it was run: as §1

SMILES	IC50 [µM]
O=c1c(O)c(-c2ccccc2Cl)oc2ccccc12	> 30

Test system: Raji
Experiment: Cytotoxicity against human Raji cells after 72 hrs by MTT assay
Format: functional, cell-based
Conditions: not given
How it was run: as §1

SMILES	IC50 [µM]
O=c1c(O)c(-c2ccccc2Cl)oc2ccccc12	> 30

Test system: HL-60
Experiment: Induction of apoptosis in human HL60 cells at 30 uM after 24 hrs by propidium iodide staining based flow cytometry (reference value: 3.8 +/- 0.6%)
Format: functional
Conditions: not given

SMILES	Activity [%]
O=c1c(O)c(-c2ccccc2Cl)oc2ccccc12	14.9
